From ChEMBL document CHEMBL5154683, “A 5-FU Precursor Designed to Evade Anabolic and Catabolic Drug Pathways and Activated by Pd Chemistry In Vitro and In Vivo” (J Med Chem, 2022)
Calls of active or inactive are those of the source. The calls are words filed in the database; no cut-off is given here.

What was measured:
[1] = AUC (0 to infinity) in male Wistar Han rat at 10 mg/kg, po administered as single dose measured upto 24 hrs; assay type: ADME, organism-based; set-up: time < 24 hrs, dose 10 mg/kg, route po; details: in vivo
Summary of the method: (§1)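 Male jugular-vein-cannulated Wistar Han rats, 263–319 g, single dose. IV: 1 mg/kg as 2 mL/kg of 0.5 mg/mL in 5% DMSO/95% HPCD (20% w/v), not fasted. PO: 10 mg/kg as 5 mL/kg of 2 mg/mL suspension in 5% DMSO/95% tween 80/HPCD vehicle, fasted overnight. Serial cannula blood sampling 0.083/0.25–24 h (n = 3/route); parent quantified by QToF against calibration curve.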

[2] = Prodrug conversion in PBS buffer assessed as mono-depropargylated intermediate formation by measuring retention time at 100 uM in presence of Pd-resin measured upto 1 hr by UPLC analysis; assay type: ADME
Summary of the method: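 Prodrug (100 μM in PBS, pH 7.4) shaken at 1200 rpm, 37 °C with 1 mg/mL Pd resins (30 μm). Sampled at 10, 20, 40 min, 1, 3, 6, 24 and 48 h; analyzed by reverse-phase UPLC (C18, 60 °C, UV 254 nm), products identified by retention time against authentic standards.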

[3] = Tmax in male Wistar Han rat at 1000 mg/kg, po administered as single dose measured upto 24 hrs; assay type: ADME, organism-based; details: in vivo
Summary of the method: (§2)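 Single oral dose 1000 mg/kg in male and female rats, dosing volume 10 mL/kg (n = 6); animals observed 14 days with clinical checks, functional/neurobehavioral tests and body weight, necropsy on d15; exposure parameters from the toxicokinetic arm of this study.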

Albumin = Albumin (Homo sapiens, UniProt P02768); assay: Binding affinity to human plasma albumin; assay type: ADME, cell-free
Sequence of Albumin (P02768 whole entry): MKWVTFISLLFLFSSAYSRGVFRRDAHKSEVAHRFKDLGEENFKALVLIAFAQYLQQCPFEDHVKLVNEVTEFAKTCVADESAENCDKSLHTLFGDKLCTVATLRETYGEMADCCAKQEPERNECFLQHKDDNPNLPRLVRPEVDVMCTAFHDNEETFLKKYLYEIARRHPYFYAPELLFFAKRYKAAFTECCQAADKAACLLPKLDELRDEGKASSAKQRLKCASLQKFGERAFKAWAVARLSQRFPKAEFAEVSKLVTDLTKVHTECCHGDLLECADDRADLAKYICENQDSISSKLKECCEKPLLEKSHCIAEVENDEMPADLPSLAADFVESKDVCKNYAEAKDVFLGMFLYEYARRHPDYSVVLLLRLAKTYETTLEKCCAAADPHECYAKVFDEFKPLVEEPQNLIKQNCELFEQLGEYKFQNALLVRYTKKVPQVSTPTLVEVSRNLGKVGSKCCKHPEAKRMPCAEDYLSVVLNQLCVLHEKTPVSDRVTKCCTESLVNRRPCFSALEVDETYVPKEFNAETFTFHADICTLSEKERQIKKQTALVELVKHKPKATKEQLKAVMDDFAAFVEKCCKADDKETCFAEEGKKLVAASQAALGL

[4] = Efflux ratio of apparent permeability across basolateral to apical side over apical to basolateral side in human Caco2 cells at 10 uM measured after 120 mins by LC-MS/MS analysis; assay type: ADME, cell-based; details: Caco-2
Summary of the method: (§3)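 Caco-2 cells (P40-60) seeded at 1 × 10⁵ cells/cm² on Transwells, used on day 20; rinsed and equilibrated 40 min in HBSS pH 7.4. Compound at 10 μM in HBSS, 1% v/v DMSO, added apically (A–B) or basolaterally (B–A); 120 min at 37 °C, 5% CO₂. Lucifer yellow monitored monolayer integrity; LC-MS/MS with eight-point calibration; recovery from C₀ and both compartments.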

[5] = Metabolic stability in rat hepatocytes assessed as half life at 3 uM by LC-MS/MS analysis; assay type: ADME, cell-based, Hepatocyte
Summary of the method: (§4)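 Suspended hepatocytes (0.5 × 10⁶ cells/mL) in Williams E medium with 2 mM L-glutamine and 25 mM HEPES at 37 °C, compound added with 0.25% v/v DMSO after preincubation; aliquots quenched into methanol with internal standard at time points, centrifuged, supernatant analyzed by LC-MS/MS; two control compounds included.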

HCT-116 [6] = assay: Antiproliferative activity against human HCT-116 cells assessed as increase in cytotoxicity at 1 uM incubated for 5 days in presence of Pd-resin by PrestoBlue dye based assay; assay type: functional, cell-based; details: time 5.0 day
[7] = Toxicity in BALB/c nude mouse xenografted with human HCT-116 cells assessed as change in body weight at 75 to 150 mg/kg, po administered via oral gavage measured daily for 7 days; assay type: organism-based; details: in vivo, 168 h, dose 75-150 mg/kg, time 7 day
Summary of the method: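 Female BALB/c nude mice, 6–7 weeks, inoculated s.c. with 5 × 10⁵ HCT116 cells in 1:1 Matrigel/PBS; at 200–300 mm³ randomized; Pd resins (2 mg in 50 μL) injected intratumorally (groups 1–3), then oral gavage daily for 7 days with 150 or 75 mg/kg or vehicle; untreated group. Body weight daily, clinical signs twice daily.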

[8] = Cmax in female Wistar Han rat at 1000 mg/kg, po administered as single dose measured upto 24 hrs; assay type: ADME, organism-based; set-up: time < 24 hrs, dose 1000 mg/kg, route po; details: in vivo; summary of the method: as §2
[9] = Metabolic stability in rat hepatocytes assessed as intrinsic clearance at 1 uM measured per 10^6 cells by LC-MS/MS analysis; assay type: ADME, cell-based, Hepatocyte; details: read-out: CLH; summary of the method: as §4
[10] = Cmax in male Wistar Han rat at 10 mg/kg, po administered as single dose measured upto 24 hrs; assay type: ADME, organism-based; set-up: time < 24 hrs, dose 10 mg/kg, route po; details: in vivo; summary of the method: as §1
[11] = Plasma protein binding in human at 5 uM; assay type: ADME, cell-free; details: read-out: PPB (converted)
Summary of the method: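 Binding of compound at 5 μM measured in rat and human plasma, with compound recovery determined; n = 3.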

[12] = Apparent permeability across basolateral to apical side in human Caco-2 cells assessed as drug recovery at 10 uM measured after 120 mins by LC-MS/MS analysis; assay type: ADME, cell-based; details: read-out: Drug recovery; summary of the method: as §3
[13] = Half life in male Wistar Han rat at 1 mg/kg, iv administered as single dose measured upto 24 hrs; assay type: ADME, organism-based; details: in vivo; summary of the method: as §1
[14] = AUC (0 to t) in female Wistar Han rat at 1000 mg/kg, po administered as single dose measured upto 24 hrs; assay type: ADME, organism-based; set-up: dose 1000 mg/kg, time < 24 hrs, route po; details: in vivo; summary of the method: as §2
[15] = Volume of distribution at steady state in male Wistar Han rat at 1 mg/kg, iv administered as single dose measured upto 24 hrs; assay type: ADME, organism-based; details: in vivo, read-out: Vdss
Summary of the method: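 Male jugular-vein-cannulated Wistar Han rats (n = 3, 263–319 g, not fasted) given 1 mg/kg IV as 2 mL/kg of 0.5 mg/mL solution in 5% DMSO/95% HPCD (20% w/v). Serial blood via cannula from 0.083 to 24 h, mixed with heparinized water and stored at –20 °C. Parent quantified by QToF against a calibration curve.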

HCT-116 [16] = assay: Antiproliferative activity against human HCT-116 cells assessed as reduction in cell viability at 100 uM incubated for 5 days in presence of Pd-resins at 0.8 mg/ml by PrestoBlue dye based assay relative to control; assay type: functional; details: time 5 day
Summary of the method: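 HCT116 seeded at 750 cells/well and grown 48 h. Medium then replaced with fresh medium with or without Pd resins (20–160 μg per well; 0.2–1.4 mg/mL). Compound added as 5 μL of a 2 mM stock in 2% DMSO/medium, incubated 5 d. PrestoBlue fluorescence read; values normalised to untreated cells within each resin dilution.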

[17] = Metabolic stability in rat hepatocytes assessed as half life at 1 uM by LC-MS/MS analysis; assay type: ADME, cell-based, Hepatocyte; summary of the method: as §4
[18] = Prodrug conversion in human liver S9 fraction assessed as DH5FU metabolite formation at 1.6 mM incubated for 1 hr in presence of NADPH by 19F-NMR based analysis; assay type: ADME, subcellular; details: s9, 1 h, 1600 µM
Summary of the method: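 Compound added as 150 mM stock in DMSO-d₆, preincubated 5 min at 37 °C with enzyme mixture, then NADPH added (1 mM) and incubated 1 h at 37 °C, 600 rpm; controls without NADPH and without enzymes. Stopped with EtOAc, dried under N₂, redissolved in DMSO-d₆, DH5FU detected by ¹⁹F NMR vs authentic sample.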

BXPC-3 = assay: Antiproliferative activity against human BxPC-3 cells assessed as increase in cytotoxicity at 1 uM incubated for 5 days in presence of Pd-resin by PrestoBlue dye based assay; assay type: functional, cell-based; details: time 5.0 day
Summary of the method: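 BxPC-3 (RPMI, 10% FBS, 2 mM glutamine) at 2500 cells/well, 48 h attachment, then fresh medium with 1 μM drug/prodrug ± 1 mg/mL Pd resins, 0.1% v/v DMSO, 5 d at 37 °C. Viability by PrestoBlue (10% v/v, 1 h, ex 540/em 590 nm), normalized to DMSO-treated cells; n = 3.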

## C#CCOc1ncc(F)c(OCC#C)n1
[1]
  AUC(0-inf): 6.19 µg·h/mL
[2]
  Retention_time: 0.98 min
[3]
  Tmax: 1 h
Albumin
  Activity: 10%
[4]
  efflux ratio at 2 h, 10 µM: 1.38
[5]
  half-life at 3 µM: 6.97 h
HCT-116 [6]
  Activity: Active
[7]
  Activity: Non-Toxic
[8]
  Cmax: 83600 ng/mL
[9]
  hepatocyte CLint at 1 µM: 15.3 µL/min/1e6 cells
[10]
  Cmax: 3610 ng/mL
[11]
  fraction unbound at 5 µM: 0.142
[12]
  recovery at 2 h, 10 µM: 73.9%
[13]
  half-life: 0.497 h
[14]
  AUC(0-t) at 24 h: 1210 µg·h/mL
[15]
  Vd: 1.76 L/kg
HCT-116 [16]
  Activity: 7%
[17]
  half-life at 1 µM: 1.52 h
[18]
  Drug metabolism: Metabolite_Notdetected
BXPC-3
  Activity: Active
